Screening data from PubChem.
The list is not random: actives were taken first. Their share in the collection is about 4.8%.
WT yeast gro inh = growth inhibition of WT strain, primary screen, mitochondrial fusion inhibitor project, WT and mutant strains, chemical genetic. 190,000 compounds, 2.1% hits. mitochondrial fusion phenotypic screen. inhibition, % at 10 µM; in the data active means inhibition above about 58%; tested in S. cerevisiae
Efflux pump inh = inhibitors of Candida efflux pumps in yeast, primary screen, S. cerevisiae, Nile Red, multiplex | S. cerevisiae Candida pump triplex | inhibition, % at 10 µM | 330,000 compounds, 0.44% hits | AID 485275, 2010;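 active means plate passing quality check with inhibition over a set limit, or well fluorescence over plate mean plus 4 SD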;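 further: Nile Red retained in pooled yeast measured as flow cytometry median fluorescence; 0% = buffer negative control and 100% = Enniatin B positive control; higher means more Nile Red kept so more efflux inhibition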
Mot1-301 SUMO = yeast Mot1-301 growth rescue at high temperature, primary screen, SUMOylation pathway inhibitor project, S. cerevisiae, ATP luminescence, 38.5C | S. cerevisiae Mot1-301 growth rescue; percent above DMSO median, 100 means doubled | growth rescue, % at 18.8 µM | 320,000 compounds, 1% hits | AID 2716, 2010;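 active means every valid replicate shows activation above 250% relative to neutral control wells; inactive means the rest, any valid replicate at or below 250%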;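 further: OY570 slx delta 5 strain wells were the positive control but not used for scaling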
CSC inhib = cancer stem cell viability inhibitors, primary screen, luminescence. cancer stem cell-like cells viability. inhibition, % at 7.5 µM. 300,000 compounds, 1.1% hits; in the data active means inhibition above about 75%; inconclusive means no clear call, values can overlap the other calls; tested in HMLE shEcad cells
Beta cell apopt = inhibitors of cytokine-induced beta cell apoptosis, primary screen, luminescence; INS-1E cytokine-induced death, ATP luminescence, 48 h; percent of positive-control rescue, neutral wells zero; protection from apoptosis, % (test concentration not listed); 300,000 compounds, 0.8% hits; AID 435005, 2010;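 active means Every replicate reaches about 75%, or at least half do and their mean reaches it too, limit read from the data; inconclusive means At least half of replicates reach the limit but their mean does not; inactive means Under half of replicates reach the limit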;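 further: 0% = cytokine-treated negative control wells and 100% = positive control rescue; higher means more ATP so stronger rescue from cytokine killing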
T cruzi inh = inhibitors of intracellular T. cruzi growth, primary screen, luminescence, NIH3T3 host cells; T. cruzi beta-gal in NIH3T3, 90 h; inhibition, % (concentration not given with the values); 300,000 compounds, 1.4% hits; AID 1885, 2009;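 active means mean inhibition across valid replicates above about 55%, limit read from the data; inconclusive means mean below that limit but half or more replicates reach it; inactive means mean below it, under half of replicates reach it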;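 further: signal also drops with host cell toxicity which is not excluded here; 0% = plate median of DMSO wells and 100% = zero luminescence signal; higher percent means less beta-gal luminescence so fewer parasites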
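Read-out: Parasite load inhibition, % | Test system: Mouse NIH/3T3 fibroblasts infected with β-gal-expressing T. cruzi Tulahuen C4 | Amount: 5,000 cells/well | Medium: DMEM, 2% fetal bovine serum | Signal: GalScreen β-gal luminescence, detergent lysis, 60 min | Timing: 3 h attach, ≥90 h co-culture | Also added: Tulahuen C4 trypomastigotes, 5000/well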
* = called active by the depositor; ? = inconclusive; / = not tested or not shown.

SMILES | WT yeast gro inh | Efflux pump inh | Mot1-301 SUMO | CSC inhib | Beta cell apopt | T cruzi inh
CCOC(=O)C1CCCN(S(=O)(=O)c2ccc(S(=O)(=O)N(CC)CC)cc2)C1 (stereo not given) | 15 | 0 | / | / | 110* | 27
COc1ccc(/C(N)=N/OC(=O)c2ccc3c(c2)OCO3)cc1OC | -10 | 0 | -7 | / | / | 57*
Cc1cc(-c2cn3ccccc3n2)c(C)n1-c1ccccc1 | 28 | 0 | 3 | 3 | 10 | 62*
CC(C)N=c1scc(-c2cccs2)n1/N=C/c1ccc(O)c(O)c1O | 82* | 0 | -6 | 43 | 9 | /
C[C@@H]1CCC(=O)N(CC[C@H](Sc2ccc(Br)cc2)c2ccccc2)CC1 | / | 0 | -4 | 97* | 11 | /
COCCN(C(=S)Nc1ccc(C)c(C)c1)C(C)c1ccco1 (stereo not given) | 60* | 0 | -5 | 6 | -9 | -5
CC(C)(C)c1cc(OC(=O)c2ccncc2)ccc1O | -4 | 0 | 1 | 19 | -5 | /
COc1ccc(NC(=O)CSc2ccc3nnc(-c4ccccn4)n3n2)cc1OC | / | 0 | -4 | -13 | -11 | -6
Cn1nc(C(C)(C)C)cc1C(=O)NCc1ccc(N2CCCC2=O)cc1 | -9 | 0 | -9 | 18 | 116* | -8
COc1ccccc1/C=C/CN1CCCC(CCC(=O)NCc2ccc(F)c(F)c2)C1 (stereo not given) | -4 | 0 | -4 | -14 | -12 | 68*
O=C1C=C(c2ccc(Cl)c(C(F)(F)F)c2)C[C@@H](c2ccc(Cl)cc2)C1 | / | 1 | -5 | 116* | 0 | /
COc1cc(/C=C(/C#N)c2ccc(C)cc2)ccc1Oc1ccc([N+](=O)[O-])cn1 | 18 | 0 | -8 | 37 | 41 | 71*
Cc1nn(-c2ccccc2)c(N)c1N=Nc1ccc2ccccc2c1 | 70* | 0 | 1 | ? | -10 | -26
O=C1CCCN1CC(=O)N1CCCC(Nc2cccc(F)c2)C1 (stereo not given) | / | 0 | -3 | 2 | -8 | -21
Clc1cccc(-c2ccc3ncnc(NCc4cccs4)c3c2)c1 | / | 0 | 198 | / | 1 | /
Cc1ccc(-c2c[n+](Cc3ccc(Cl)cc3)c3n2CCC3)cc1 | / | 0 | 45 | 20 | 109* | 61*
C=CC[n+]1c(-c2ccc(Cl)cc2Cl)csc1Nc1c(C)n(C)n(-c2ccccc2)c1=O | 24 | 0 | -21 | -1 | 18 | 32
Cc1c(NC(=O)OCCNC(=O)Nc2ccccc2)sc(=S)n1C | 0 | 0 | 213 | / | 1 | -8
O=C(Nc1cccc(C(F)(F)F)c1)n1cc(-c2ccccn2)c(N2CCOCC2)n1 | 77* | 0 | 3 | 12 | 4 | 16
CC(=O)c1cccc(NC(=O)NC2CC(=O)N(c3ccc4c(c3)OCCO4)C2)c1 (stereo not given) | / | 0 | 5 | -10 | -8 | -7
CC(=O)Nc1ccc(NCC(=O)c2ccccc2)cc1 | / | 0 | 0 | -8 | -3 | -5
CCOc1ccc(S(=O)(=O)c2c(C(=O)c3ccccc3)cnc3cc4c(cc23)OCCO4)cc1 | -1 | 0 | 9 | 9 | -8 | 71*
CCc1ccc(CN2CCC(n3nccc3NC(=O)Cc3ccccc3)CC2)o1 | / | 0 | -7 | -14 | 5 | 7
CC(NC=C1C(=O)OC(C)(C)OC1=O)C(=O)O (stereo not given) | 2 | 0 | -5 | -17 | -4 | 55*
Cc1ccc(O)c(C(=O)c2cc(C(=O)NCCc3ccccc3)c(=O)n(CCc3ccccc3)c2)c1 | -14 | 0 | -8 | 4 | -3 | 61*
CC(=O)c1ccc(N2CCN(C(=O)CCCn3c(=S)[nH]c4cc5c(cc4c3=O)OCO5)CC2)cc1 | 17 | 0 | 298* | / | 2 | /
Cc1ccc(NC(=O)CSCC(=O)OCc2cc(=O)oc3cc(O)ccc23)c(C)c1 | / | 0 | 0 | -14 | 6 | -10
Clc1cc(Br)ccc1OCCOCCN1CCCC1 | / | 0 | 71 | 50 | 0 | 59*
Cc1cccc(N/N=C(\C#N)S(=O)(=O)C(C)(C)C)c1 | -44 | 0 | -14 | -9 | 13 | -24
